Measured values taken from BindingDB's records for doi:10.1021/jm301002f (H. Lee Moffitt Cancer Center and Research Institute, 2012).
Residues, ends and D or L forms follow the SMILES beside them. *: point of attachment. Propyl(2R-PamO,3-PamO) = CCCCCCCCCCCCCCCC(=O)OC[C@H](C*)OC(=O)CCCCCCCCCCCCCCC; X1 = CC(=O)NCCCOCCOCCOCCCNC(=O)COCC(=O)*

How the values were obtained:
[1] = target: T1, Toll-like receptor 2 (Homo sapiens, UniProt O60603); test: Agonist activity at human TLR2 expressed in HEK293 cells assessed as induction of NF-kappaB signaling after 24 hrs by luminescence based luciferase reporter gene assay
T1 sequence (O60603 whole entry): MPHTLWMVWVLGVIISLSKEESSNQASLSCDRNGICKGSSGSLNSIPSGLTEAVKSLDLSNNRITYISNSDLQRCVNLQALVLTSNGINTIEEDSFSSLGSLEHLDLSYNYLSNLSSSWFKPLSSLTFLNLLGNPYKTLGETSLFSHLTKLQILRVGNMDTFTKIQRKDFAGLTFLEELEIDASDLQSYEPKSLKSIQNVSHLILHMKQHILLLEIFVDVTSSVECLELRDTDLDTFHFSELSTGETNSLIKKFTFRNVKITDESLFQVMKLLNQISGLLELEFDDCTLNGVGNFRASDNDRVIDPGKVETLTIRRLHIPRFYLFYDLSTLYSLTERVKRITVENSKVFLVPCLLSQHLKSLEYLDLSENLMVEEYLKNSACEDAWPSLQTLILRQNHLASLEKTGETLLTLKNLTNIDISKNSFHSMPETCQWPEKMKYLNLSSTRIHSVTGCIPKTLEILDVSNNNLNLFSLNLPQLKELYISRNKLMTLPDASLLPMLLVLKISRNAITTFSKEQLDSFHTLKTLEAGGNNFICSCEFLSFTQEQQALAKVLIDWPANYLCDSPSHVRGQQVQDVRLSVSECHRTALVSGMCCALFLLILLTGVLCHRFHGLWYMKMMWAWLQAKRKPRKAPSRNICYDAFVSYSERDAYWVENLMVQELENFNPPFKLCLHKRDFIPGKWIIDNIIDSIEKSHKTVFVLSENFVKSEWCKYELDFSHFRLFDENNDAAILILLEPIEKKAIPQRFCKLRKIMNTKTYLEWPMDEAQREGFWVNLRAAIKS

[2] = target: T1, Toll-like receptor 2; test: Displacement of Eu-DTPA from human TLR2 expressed in SU.86.86 cells after 1 hr
[3] = target: T1, Toll-like receptor 2; test: Displacement of Eu-DTPA from human TLR2 expressed in HEK293 cells after 1 hr
Method in brief: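 Live-cell europium TRF competition binding in HEK-293/hTLR2 (poly-D-lysine plates) or SU.86.86 cells grown 2 days to ~80% confluence. Unlabeled ligand 1 μM to 0.01 nM plus 90 nM Eu-DTPA-labeled tracer, 1 h at 37°C; three washes, enhancement solution 30 min at 37°C, read at 340 nm excitation/615 nm emission with time delay.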

Structure (SMILES) | EC50 [1] [nM] | Ki [2] [nM] | Ki [3] [nM]
CCCCCCCCCCCCCCCC(=O)OC[C@H](CSC[C@H](NC(=O)COCC(=O)NCCCOCCOCCOCCCNC(C)=O)C(=O)N[C@@H](CO)C(=O)N[C@@H](CCCNC(=N)N)C(=O)N[C@@H](Cc1ccccc1)C(=O)N[C@@H](CC(=O)O)C(=O)N[C@@H](CCC(=O)O)C(=O)N[C@@H](CC(=O)O)C(=O)N[C@@H](CC(=O)O)C(=O)N[C@@H](CC(C)C)C(=O)N[C@@H](CCC(=O)O)C(N)=O)OC(=O)CCCCCCCCCCCCCCC (X1-C(Propyl(2R-PamO,3-PamO))SRFDEDDLE-NH2) | 25 |  | 
CCCCCCCCCCCCCCCC(=O)OCC(CSCC(NC(=O)COCC(=O)NCCCOCCOCCOCCCNC(=O)CCSC1CC(=O)N(CCNC(=O)CCCCC[N+]2=C(/C=C/C=C/C=C3/Cc4cc(S(=O)(=O)O)ccc4N3CC)Cc3cc(S(=O)(=O)[O-])ccc32)C1=O)C(=O)NCC(=O)NC(CO)C(=O)NCCCOCCOCCOCCCNC(=O)COCC(N)=O)OC(=O)CCCCCCCCCCCCCCC (centres undefined) | 34 | 67 | 11
